The results in this text go back to ChEMBL document CHEMBL1158804, “Lupane triterpenoids from Maytenus species” (J Nat Prod, 2005).

SMILES strings stand for the structures. The source made the active and inactive calls. No cut-off for these calls is given here.

Experiment [1] has as its system Staphylococcus aureus. Put plainly: Antibacterial activity against Staphylococcus aureus ATCC 6538 up to 40 ug/mL by broth microdilution method. It counts as functional, organism-based. Put shortly: (§1)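 Compounds are dissolved in DMSO. The minimal inhibitory concentration is estimated by broth microdilution.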
(In general: Broth dilution looks for growth in wells or tubes with falling amounts of substance.)

Experiment [2] has as its system Staphylococcus epidermidis. Put plainly: Antibacterial activity against Staphylococcus epidermidis CECT 232 up to 40 ug/mL by broth microdilution method. It counts as functional, organism-based. Put shortly:
as §1

The subject of experiment [3] is Staphylococcus saprophyticus. Put plainly: Antibacterial activity against Staphylococcus saprophyticus CECT 235 up to 40 ug/mL by broth microdilution method. Type of experiment: functional, organism-based. The method, boiled down:
as §1

In experiment [4] the test system is Enterococcus faecalis. Put plainly: Antibacterial activity against Enterococcus faecalis CECT 795 up to 40 ug/mL by broth microdilution method. It counts as functional, organism-based. Put shortly:
as §1

The subject of experiment [5] is Bacillus subtilis. Description: Antibacterial activity against Bacillus subtilis CECT 39 up to 40 ug/mL by broth microdilution method. Type of experiment: functional, organism-based. The method, boiled down: as §1
Experiment [6] concerns Bacillus cereus. Put plainly: Antibacterial activity against Bacillus cereus CECT 496 up to 40 ug/mL by broth microdilution method. Type of experiment: functional, organism-based. Put shortly: as §1
Experiment [7] deals with Bacillus pumilus. Put plainly: Antibacterial activity against Bacillus pumilus CECT 29 up to 40 ug/mL by broth microdilution method. Type of experiment: functional, organism-based. The method, boiled down:
as §1

The test system of experiment [8] is Priestia megaterium. Description: Antibacterial activity against Bacillus megaterium CECT 44 up to 40 ug/mL by broth microdilution method. Type of experiment: functional, organism-based. Put shortly:
as §1

For experiment [9], the system named is Mycolicibacterium smegmatis. Description: Antibacterial activity against Mycobacterium smegmatis CECT 3032 up to 40 ug/mL by broth microdilution method. Type of experiment: functional, organism-based. Put shortly:
as §1

Experiment [10] has as its system Escherichia coli. Put plainly: Antibacterial activity against Escherichia coli CECT 99 up to 40 ug/mL by broth microdilution method. Type of experiment: functional, organism-based. The method, boiled down:
as §1

Experiment [11] deals with Proteus mirabilis. Put plainly: Antibacterial activity against Proteus mirabilis CECT170 up to 40 ug/mL by broth microdilution method. Type of experiment: functional, organism-based. Put shortly: as §1
Experiment [12] has as its system Salmonella. Put plainly: Antibacterial activity against Salmonella sp. CECT 456 up to 40 ug/mL by broth microdilution method. Type of experiment: functional, organism-based. The method, boiled down: as §1
The subject of experiment [13] is Pseudomonas aeruginosa. Put plainly: Antibacterial activity against Pseudomonas aeruginosa AK 958 up to 40 ug/mL by broth microdilution method. It counts as functional, organism-based. Put shortly: as §1
The subject of experiment [14] is Candida albicans. Description: Antifungal activity against Candida albicans UBC1 up to 40 ug/mL by broth microdilution method. It counts as functional, organism-based. The method, boiled down: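 The yeast is grown on Sabouraud agar at 37 °C. Compounds are dissolved in DMSO, and the minimal inhibitory concentration is estimated by broth microdilution.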
The subject of experiment [15] is HeLa. Description: Cytotoxicity against human HeLa cells after 48 hrs by MTT assay. It counts as functional, cell-based. The method, boiled down: (§2)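 Monolayers are cultured in DMEM with 5% fetal calf serum and 1% penicillin-streptomycin at 37 °C, 5% CO2 and 90% humidity. Exponentially growing cells (2 × 10^4 cells/well) are exposed to a range of compound concentrations for 48 h at 37 °C. Viability is read by colorimetric MTT reduction.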

Experiment [16] deals with HEp-2. Put plainly: Cytotoxicity against human Hep2 cells after 48 hrs by MTT assay. Type of experiment: functional, cell-based. The settings on record: HEp-2, 48 h. The method, boiled down: as §2
(Tetrazolium assays rely on reduction of a dye to a coloured formazan, in cell work by metabolically active cells.)

For experiment [17], the system named is Vero. Description: Cytotoxicity against african green monkey Vero cells after 48 hrs by MTT assay. It counts as cell-based. The note with it: Chlorocebus sabaeus. The method, boiled down: as §2

As a reminder, the IC50 is the concentration that inhibits the measured activity by half. For the compound `C=C(C)[C@@H]1CC[C@]2(CO)CC[C@]3(C)[C@H](CC[C@@H]4[C@@]5(C)CC[C@H](O)C(C)(C)[C@@H]5CC[C@]43C)[C@@H]12` [BETULIN], the result in [1], in [2], in experiment [3], in experiment [4], in experiment [5] and in experiment [6] was inactive. Besides, the outcome in experiment [7], in experiment [8], in experiment [9], in experiment [10], in experiment [11] and in [12] was inactive. Further, the outcome in experiment [13] and in experiment [14] was inactive. Moreover, the IC50 in experiment [15], in experiment [16] and in [17] was greater than 10 µg/mL each time.
On to `C=C(C)[C@@H]1CC[C@]2(C)CC[C@]3(C)[C@@H](C[C@@H](O)[C@@H]4[C@@]5(C)CCC(=O)C(C)(C)[C@@H]5CC[C@]43C)[C@@H]12` [RIGIDENOL], for which the outcome in experiment [1], in experiment [2], in experiment [3], in experiment [4], in [5] and in [6] was inactive. For the same compound, the outcome in experiment [7], in experiment [8], in experiment [9], in experiment [10], in [11] and in experiment [12] was inactive. The result in [13] and in experiment [14] was inactive. Further, the half-inhibitory concentration (IC50) in [15], in experiment [16] and in experiment [17] was greater than 10 µg/mL throughout.
Turning to `C=C(C)[C@@H]1CC[C@]2(C)CC[C@]3(C)[C@@H](CC[C@@H]4[C@@]5(C)[C@@H](O)C[C@H](O)C(C)(C)[C@@H]5CC[C@]43C)[C@@H]12` [GLOCHIDIOL], the outcome in experiment [1], in [2], in experiment [3], in experiment [4], in [5] and in experiment [6] was inactive. Further, the outcome in experiment [7], in experiment [8], in experiment [9], in experiment [10], in experiment [11] and in [12] was inactive. Moreover, the outcome in experiment [13] and in [14] was inactive. The 50% inhibitory concentration (IC50) in experiment [15], in [16] and in experiment [17] was greater than 10 µg/mL throughout.
For the compound `C=C(C)[C@@H]1CC[C@]2(CO)CC[C@]3(C)[C@H](CC[C@@H]4[C@@]5(C)CCC(=O)C(C)(C)[C@@H]5CC[C@]43C)[C@@H]12` [BETULONE], the outcome in experiment [1], in experiment [2], in experiment [3], in experiment [4], in experiment [5] and in experiment [6] was inactive. The result in experiment [7], in experiment [8], in experiment [9], in experiment [10], in experiment [11] and in experiment [12] was inactive. The outcome in [13] and in experiment [14] was inactive. Besides, the IC50 in [15], in [16] and in [17] was greater than 10 µg/mL each time.
Regarding `CC(=O)[C@@H]1CC[C@]2(CO)CC[C@]3(C)[C@@H](CC[C@@H]4[C@@]5(C)CC[C@H](O)C(C)(C)[C@@H]5CC[C@]43C)[C@@H]12` [MESSAGENIN], the outcome in experiment [1], in [2], in experiment [3], in [4], in experiment [5] and in experiment [6] was inactive. Further, the outcome in experiment [7], in experiment [8], in experiment [9], in [10], in [11] and in experiment [12] was inactive. In addition, the result in experiment [13] and in [14] was inactive. In addition, the IC50 in [15], in experiment [16] and in [17] was greater than 10 µg/mL throughout.
Consider `C=C(C)[C@@H]1CC[C@]2(CO)CC[C@]3(C)[C@H](CC[C@@H]4[C@@]5(C)CC[C@H](O)C(C)(C)[C@@H]5[C@H](O)C[C@]43C)[C@@H]12`, for which the outcome in experiment [1], in [2], in [3], in experiment [4], in experiment [5] and in experiment [6] was inactive. For the same compound, the outcome in experiment [7], in [8], in experiment [9], in experiment [10], in experiment [11] and in experiment [12] was inactive. In experiment [13], the result was inactive. The IC50 in experiment [15], in experiment [16] and in experiment [17] was greater than 10 µg/mL throughout.
For the compound `C=C(C)[C@@H]1CC[C@]2(CO)CC[C@]3(C)[C@H](CC[C@@H]4[C@@]5(C)C=CC(=O)C(C)(C)[C@@H]5CC[C@]43C)[C@@H]12`, the outcome in [1], in experiment [2], in experiment [3], in experiment [4], in experiment [5] and in [6] was inactive. Further, the result in [7], in [8], in experiment [9], in experiment [10], in experiment [11] and in [12] was inactive. For the same compound, the outcome in [13] was inactive. The IC50 in experiment [15], in experiment [16] and in [17] was greater than 10 µg/mL throughout.
